Assay results: ChEMBL document CHEMBL1158139, “Bioactive oligostilbenoids from the stem bark of Hopea exalata” (J Nat Prod, 2006)
Values after ≈ are worked out from the molar mass of the structure shown.

Columns and labels:
[1] = system: Fusarium oxysporum f. sp. vasinfectum; experiment: Antifungal activity against Fusarium oxysporum f. sp. vasinfectum by MTT assay; format: functional
In short: (§1)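 MIC read visually on microtiter plates, then confirmed colorimetrically with MTT. Each well received RPMI 1640 carrying MTT at 5 mg/mL and was incubated 3 h at 37 °C. Medium was removed and the dye extracted with isopropanol containing 5% mol/L HCl for 30 min at room temperature with gentle agitation. OD read at 550 nm.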

Pyricularia oryzae = experiment: Antifungal activity against Pyricularia oryzae by MTT assay; format: functional
Cytospora mali = experiment: Antifungal activity against Valsa mali by MTT assay; format: functional; in short: as §1
Alternaria alternata = experiment: Antifungal activity against Alternaria alternata by MTT assay; format: functional; in short: as §1
Alternaria solani = experiment: Antifungal activity against Alternaria solani by MTT assay; format: functional; in short: as §1
Colletotrichum lagenaria = experiment: Antifungal activity against Colletotrichum lagenarium by MTT assay; format: functional; in short: as §1
Urease = Urease (Canavalia ensiformis, UniProt P07374); experiment: Inhibition of jack bean urease
Chain of Urease (P07374 whole entry): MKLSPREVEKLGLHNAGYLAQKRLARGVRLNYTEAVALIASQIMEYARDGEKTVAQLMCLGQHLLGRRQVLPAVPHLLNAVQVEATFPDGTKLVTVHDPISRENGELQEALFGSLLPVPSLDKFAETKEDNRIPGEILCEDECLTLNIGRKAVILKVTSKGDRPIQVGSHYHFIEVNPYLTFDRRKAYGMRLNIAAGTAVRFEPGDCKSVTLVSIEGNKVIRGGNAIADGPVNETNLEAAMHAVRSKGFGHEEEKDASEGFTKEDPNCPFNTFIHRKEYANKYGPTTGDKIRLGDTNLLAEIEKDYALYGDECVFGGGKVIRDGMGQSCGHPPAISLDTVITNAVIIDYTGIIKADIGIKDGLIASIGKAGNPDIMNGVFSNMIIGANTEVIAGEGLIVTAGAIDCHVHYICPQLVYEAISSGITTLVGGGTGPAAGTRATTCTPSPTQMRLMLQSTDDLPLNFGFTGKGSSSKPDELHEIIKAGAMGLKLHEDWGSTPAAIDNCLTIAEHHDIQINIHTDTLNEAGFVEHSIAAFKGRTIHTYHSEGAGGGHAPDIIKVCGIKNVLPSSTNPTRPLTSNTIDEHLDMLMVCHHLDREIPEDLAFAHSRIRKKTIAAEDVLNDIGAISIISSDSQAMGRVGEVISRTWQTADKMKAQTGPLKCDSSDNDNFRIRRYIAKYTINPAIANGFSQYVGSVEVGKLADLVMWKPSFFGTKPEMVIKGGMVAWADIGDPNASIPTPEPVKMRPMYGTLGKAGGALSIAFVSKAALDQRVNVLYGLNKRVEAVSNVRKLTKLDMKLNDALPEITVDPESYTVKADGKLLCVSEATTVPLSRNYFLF
In short: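 Jack bean urease (4 U) preincubated with test compound (100 µg) for 2 h at room temperature; then 100 mM phosphate buffer pH 6.8 containing 500 mM urea and 0.002% phenol red added, incubated at room temperature; time for ammonium carbonate to raise pH from 6.8 to 7.7 read at 570 nm; IC50 determined; acetohydroxamic acid as positive control.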

SMILES	MIC [1] [µg/mL]	MIC (Pyricularia oryzae) [µg/mL]	MIC (Cytospora mali) [µg/mL]	MIC (Alternaria alternata) [µg/mL]	MIC (Alternaria solani) [µg/mL]	MIC (Colletotrichum lagenaria) [µg/mL]	IC50 (Urease) [µM]
Oc1ccc([C@@H]2c3c(O)cc(O)cc3[C@@H]3c4c(cc(O)c5c4[C@@H]2[C@@H](c2ccc(O)cc2)[C@@H]5c2cc(O)cc(O)c2)O[C@H]3c2ccc(O)cc2)cc1 [PAUCIFLOROL A]	> 50	11.5 (≈ 16.9 µM)	> 50	1.56 (≈ 2.29 µM)	> 50	> 50	
O=C1c2cc(O)cc3oc(-c4ccc(O)cc4)c(c23)-c2cc(O)cc(O)c2C1c1ccc(O)cc1 (stereo not drawn) [SHOREAPHENOL]	> 50	27.3 (≈ 58.5 µM)	7.13 (≈ 15.3 µM)		> 50	> 50	127
O=C1C=C2O[C@@H](c3ccc(O)cc3)[C@H]3C2=C(C1=O)[C@H]1c2c(cc(O)cc2[C@@H]2c4c(cc(O)cc43)O[C@H]2c2ccc(O)cc2)O[C@@H]1c1ccc(O)cc1 [HOPEANOLIN]	6.22 (≈ 8.98 µM)	0.1 (≈ 0.144 µM)	1.55 (≈ 2.24 µM)	22.5 (≈ 32.5 µM)	1.56 (≈ 2.25 µM)	10.6 (≈ 15.3 µM)	
CC(=O)N1CCN(c2ccc(OCC3COC(Cn4ccnc4)(c4ccc(Cl)cc4Cl)O3)cc2)CC1 (stereo not drawn) [KETOCONAZOLE]	2.21 (≈ 4.16 µM)	0.03 (≈ 0.0565 µM)	0.51 (≈ 0.96 µM)	1.04 (≈ 1.96 µM)	0.83 (≈ 1.56 µM)	0.97 (≈ 1.83 µM)	
Oc1ccc([C@@H]2c3c(O)cc(O)cc3[C@@H]3c4c(cc(O)c5c4[C@H]2[C@H](c2ccc(O)cc2)[C@H]5c2cc(O)cc(O)c2)O[C@H]3c2ccc(O)cc2)cc1 [VATICANOL A]	12.7 (≈ 18.7 µM)	3.12 (≈ 4.58 µM)	20.1 (≈ 29.5 µM)	> 50	6.25 (≈ 9.18 µM)	> 50	
Oc1ccc([C@@H]2c3cc(O)ccc3[C@@H]3c4c(O)cc(O)cc4[C@@H]2c2c(O)cc(O)c4c2[C@@H]3[C@@H](c2ccc(O)cc2)[C@@H]4c2cc(O)cc(O)c2)cc1 [VATICANOL G]	> 50	0.78 (≈ 1.15 µM)	> 50	> 50	24.6 (≈ 36.1 µM)	> 50	
CC(=O)NO [ACETOHYDROXAMIC ACID]							17.3
Oc1ccc([C@H]2Oc3cc(O)cc4c3[C@@H]2c2cc(O)cc3c2[C@@H](c2cc(O)cc5c2[C@@H]4[C@H](c2ccc(O)cc2)O5)[C@H](c2ccc(O)cc2)O3)cc1	25.2 (≈ 37.1 µM)	6.25 (≈ 9.21 µM)	> 50	> 50	3.12 (≈ 4.6 µM)	12.5 (≈ 18.4 µM)	
